# Measured values of several laboratories.
# Target: Dual specificity mitogen-activated protein kinase kinase 3 (MAP2K3, Homo sapiens, UniProt P46734)
# Sequence (P46734 1-347, as in one of the studies): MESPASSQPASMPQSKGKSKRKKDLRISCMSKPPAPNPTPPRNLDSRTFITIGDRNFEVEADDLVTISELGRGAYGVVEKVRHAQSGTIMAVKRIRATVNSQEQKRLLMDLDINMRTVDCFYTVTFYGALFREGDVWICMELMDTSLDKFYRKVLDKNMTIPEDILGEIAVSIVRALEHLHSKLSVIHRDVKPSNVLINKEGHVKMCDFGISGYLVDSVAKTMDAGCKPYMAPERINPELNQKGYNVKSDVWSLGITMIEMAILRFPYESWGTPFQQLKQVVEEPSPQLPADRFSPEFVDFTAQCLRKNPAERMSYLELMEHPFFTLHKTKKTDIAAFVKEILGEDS
Structure (SMILES),observed,action,method,concentration,measurement,result
CC(=O)C1=C(C)N(c2cccc(C(F)(F)F)c2)C(=O)N[C@@H]1c1ccc(C#N)nc1,cell-free assay,,competition with immobilised ligand,1 µM,remaining binding,95.2%
Cc1ccc(C(=O)Nc2ccc(CN3CCN(C)CC3)c(C(F)(F)F)c2)cc1C#Cc1cnc2cccnn12,enzyme activity,inhibitor,,23.5 nM,remaining activity,94%
Nc1ncnc2occ(-c3ccc(NC(=O)Nc4cc(C(F)(F)F)ccc4F)cc3)c12,cell-free assay,inhibitor,,20 µM,remaining signal,11%
O=C(Nc1cnn(-c2csc(C(=O)NC3COC3)c2)c1)Nc1c(F)cccc1Cl,enzyme activity,inhibitor,,5 µM,remaining activity,111%
Cc1ccc(C(=O)NCc2ccsc2)cc1C#Cc1cn(C(C)C)c2ncnc(N)c12,enzyme activity,inhibitor,,1 µM,activity vs control,77%
Cc1c(NC(=O)c2cc(C(N)=O)nc3cc(F)ccc23)c(C(F)(F)F)nn1Cc1ccc(C(C)(C)C)cc1,cell-free assay,,competition with immobilised ligand,1 µM,remaining binding,90%
Cc1sc(C(=O)NC2COC2)cc1-n1cc(NC(=O)Nc2c(F)cccc2Cl)cn1,enzyme activity,inhibitor,,10 µM,remaining activity,88.8%
CN1CC(Oc2cnc(C#N)cc2-c2ccn3nc(NC(=O)C4CC4)cc3c2)C1,enzyme activity,inhibitor,,1 µM,inhibition,-8%
C[C@@H]1CCN(c2nccc(-c3cnn4ncccc34)n2)C1,binding,,,1 µM,remaining binding,69%
CC/C(=N\NC(=O)NCc1cccc(O)c1)c1ccc(O)c(C)c1O,enzyme activity,inhibitor,,0.1 µM,inhibition,-2.5%
